Sampled rows, rich in hits. Any-hit rate of the full collection: about 1.8%.
MBD2 DNA inh: inhibitors of human MBD2 binding to methylated oligonucleotide; Q9UBB5; TR-FRET; inhibition, % at 4.4 µM; actives 0.31% (n = 370,000); AID 686964; in the data active means inhibition above about 13%
Casp6 inh: inhibitors of human caspase-6; P55212; purified caspase-6, Z-VEID-R110 cleavage fluorescence; inhibition, % at 12.5 µM; actives 0.53% (n = 350,000);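 active means mean inhibition across replicates at least about 35%, with every replicate also reaching that limit, limit read from the data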
Target sequence (P55212 24-179 limits assumed): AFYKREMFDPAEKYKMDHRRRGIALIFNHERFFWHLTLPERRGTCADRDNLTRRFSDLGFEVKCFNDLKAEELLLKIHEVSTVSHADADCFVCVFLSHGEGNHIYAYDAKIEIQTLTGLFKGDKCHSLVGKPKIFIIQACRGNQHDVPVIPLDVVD
Target sequence (P55212 194-293 limits assumed): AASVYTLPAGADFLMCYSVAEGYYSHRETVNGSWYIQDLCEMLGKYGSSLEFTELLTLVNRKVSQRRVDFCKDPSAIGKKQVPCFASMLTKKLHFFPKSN
TDP2 absorb: TDP2 (human) inhibition, absorbance primary screen | O95551 | recombinant TDP2, T5PNP hydrolysis, p-nitrophenol absorbance 415 nm | inhibition, % at 12.8 µM | actives 0.34% (n = 370,000);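 active means inhibition above the mean of all tested compounds plus 3 SD, set per campaign, cut at about 25% in these data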
Target sequence (O95551 whole entry, looked up): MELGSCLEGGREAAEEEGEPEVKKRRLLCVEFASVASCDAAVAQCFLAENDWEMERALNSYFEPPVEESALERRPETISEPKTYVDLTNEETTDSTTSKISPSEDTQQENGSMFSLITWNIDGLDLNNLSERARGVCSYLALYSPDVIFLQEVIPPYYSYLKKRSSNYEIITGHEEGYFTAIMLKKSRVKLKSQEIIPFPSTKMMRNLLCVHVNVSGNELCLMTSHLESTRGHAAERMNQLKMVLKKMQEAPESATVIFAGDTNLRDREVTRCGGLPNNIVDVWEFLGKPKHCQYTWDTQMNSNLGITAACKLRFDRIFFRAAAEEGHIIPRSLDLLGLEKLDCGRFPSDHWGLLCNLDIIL
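System: recombinant human TDP2 / Amount: 120 nM TDP2 per well / Also added: 5 mM T5PNP chromogenic substrate / Doses: 12.8 µM single point, 1% DMSO / Incubation: 2 h at 37 °C / Detection: p-Nitrophenol epi absorbance / Evaluation: % inhibition relative to enzyme-containing and enzyme-free wells / Repeats: singlicate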
LEDGF integ inh: blocks HIV-1 LEDGF/p75-dependent DNA integration; TR-FRET IN-LEDGF/p75 DNA integration, Eu/Cy5; inhibition, % at 3.7 µM; actives 0.64% (n = 370,000); AID 743269;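 active means inhibition above the screen-wide mean plus 3 SD, cut at about 13% in these data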;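 further: signal is the Cy5 over europium emission ratio at 671 and 618 nm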
NSD2 inh: inhibitors of human histone methyltransferase NSD2; O96028; NSD2 peptide methylation, AlphaScreen, 120 min; inhibition, % at 12.5 µM; actives 0.54% (n = 310,000); in the data active means inhibition above about 50%
UHRF1 MBD2 ctr: blocks human UHRF1 binding to methylated DNA; Q96T88; UHRF1 binding to methylated oligo, TR-FRET; inhibition, % at 4.4 µM; actives 0.75% (n = 370,000); AID 687016;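 further: UHRF1 SRA domain binding a hemimethylated CpG hairpin DNA probe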
UHRF1 DNA bind: inhibits human UHRF1 binding to methylated oligonucleotide, MBD2 counter-screen | inhibition, % at 4.4 µM | TR-FRET | shares compounds with MBD2 DNA inh | AID 720530 | actives 25% (n = 1,000);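 further: UHRF1 SRA domain binding a labeled hemimethylated CpG hairpin DNA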
MBD2 DBD conf: confirmation of human MBD2-DBD methylated oligonucleotide binding inhibitors; TR-FRET MBD2-DBD binding to methylated oligonucleotide; shares compounds with MBD2 DNA inh; inhibition, % at 4.4 µM; AID 720531; actives 26% (n = 1,000); in the data active means inhibition above about 14%
A number is an active result. Unless noted, no stated cut-off is given here; in the data, active means inhibition above about 21%; inactive means the rest.

For CN1C(=O)c2cc(NC(=O)C3CCCC3)ccc2OC[C@H]2O[C@@H](CC(=O)Nc3ccccc3)CC[C@H]21 the results were Casp6 inh inactive.
O=C(C[C@H]1C=C[C@@H](NC(=O)C2CCOCC2)[C@H](CO)O1)NCc1ccncc1 was read as Casp6 inh inactive.
CC(C)NC(=O)C(=O)NCC(c1ccc2c(c1)OCO2)N1CCOCC1 (centres undefined) was read as MBD2 DNA inh 14, Casp6 inh inactive, TDP2 absorb inactive, LEDGF integ inh inactive, NSD2 inh inactive, UHRF1 MBD2 ctr 28, UHRF1 DNA bind inactive and MBD2 DBD conf inactive.
Screening C[C@H]1CCCCO[C@@H](CN(C)C(=O)NC2CCCCC2)[C@@H](C)CN([C@@H](C)CO)C(=O)c2cc(NS(=O)(=O)c3ccccc3)ccc2O1 returned Casp6 inh inactive.
`Cc1cc(NC(=O)Cc2cccs2)no1` gave MBD2 DNA inh 16, TDP2 absorb inactive, LEDGF integ inh inactive, NSD2 inh inactive, UHRF1 MBD2 ctr 29, UHRF1 DNA bind 25 and MBD2 DBD conf 19.
Screening CCC(=O)N1CC2(C1)CN(C(=O)NC1CCCC1)[C@H](CO)c1c2c2ccc(OC)cc2n1C returned Casp6 inh inactive.
Cc1ccc(S(=O)(=O)N(C)C[C@H]2Oc3c(NC(=O)C4CC4)cccc3C(=O)N([C@H](C)CO)C[C@@H]2C)cc1 was read as Casp6 inh inactive.
N#Cc1nc(COc2ccccc2Cl)oc1N1CCCCCC1 was read as MBD2 DNA inh inactive, Casp6 inh inactive, TDP2 absorb inactive, LEDGF integ inh inactive and UHRF1 MBD2 ctr inactive.
Screening CCCC(=O)Nc1nnc(S(=O)(=O)N(C)Cc2ccco2)s1 returned NSD2 inh inactive.
Screening COC1(NC(=O)c2ccccc2)C(C)=CC(=O)C=C1C returned MBD2 DNA inh inactive, Casp6 inh inactive, TDP2 absorb inactive, LEDGF integ inh inactive, NSD2 inh inactive and UHRF1 MBD2 ctr inactive.
COc1ccc(C2C3=C(CC(C)(C)CC3=O)Oc3ncn(CCO)c(=N)c32)cc1OC (centres undefined) was read as MBD2 DNA inh 49, TDP2 absorb inactive, LEDGF integ inh inactive, NSD2 inh inactive, UHRF1 MBD2 ctr inactive, UHRF1 DNA bind inactive and MBD2 DBD conf inactive.
Screening CS(=O)(=O)N1CCC(C(=O)Nc2ccc(C(N)=O)cc2)CC1 returned MBD2 DNA inh 40, Casp6 inh inactive, TDP2 absorb inactive, LEDGF integ inh inactive, NSD2 inh inactive, UHRF1 MBD2 ctr inactive, UHRF1 DNA bind inactive and MBD2 DBD conf inactive.
Screening CC(=O)Nc1ccc(N/C=C/C(=O)c2ccco2)cc1 returned MBD2 DNA inh inactive, TDP2 absorb inactive, LEDGF integ inh inactive, NSD2 inh inactive and UHRF1 MBD2 ctr inactive.
For O=C(NC1CCCCCC1)C1CCC(CNS(=O)(=O)c2ccc(Br)s2)CC1 (centres undefined) the results were MBD2 DNA inh 14, TDP2 absorb inactive, LEDGF integ inh inactive, NSD2 inh inactive, UHRF1 MBD2 ctr 23, UHRF1 DNA bind inactive and MBD2 DBD conf inactive.
Screening C/C=C/c1cnc2c(c1)C(=O)N([C@@H](C)CO)C[C@@H](C)[C@@H](CN(C)S(=O)(=O)c1cn(C)cn1)O2 returned Casp6 inh inactive.
O=C(CSc1nnc(CNC(=O)c2cccc(C(F)(F)F)c2)o1)NCC1CCCO1 (centres undefined) was read as MBD2 DNA inh inactive, Casp6 inh inactive, TDP2 absorb inactive, LEDGF integ inh inactive, NSD2 inh inactive and UHRF1 MBD2 ctr inactive.
Screening COc1ccc(S(=O)(=O)CCC(=O)N2CCN(c3ccc(C(C)=O)cc3)CC2)cc1 returned MBD2 DNA inh 18, Casp6 inh inactive, TDP2 absorb inactive, LEDGF integ inh inactive, NSD2 inh inactive, UHRF1 MBD2 ctr 31, UHRF1 DNA bind inactive and MBD2 DBD conf inactive.
Screening Cc1ccc(C(=O)N2CCN(C(=O)CN3CCOCC3)C2)cc1 returned MBD2 DNA inh 14, TDP2 absorb inactive, LEDGF integ inh inactive, NSD2 inh inactive, UHRF1 MBD2 ctr inactive, UHRF1 DNA bind inactive and MBD2 DBD conf inactive.
Cc1ccc(S(=O)(=O)Nc2ccc3c(c2)C(=O)N([C@@H](C)CO)C[C@H](C)[C@@H](CN(C)C)OCCCC[C@H](C)O3)cc1 was read as Casp6 inh inactive.
O=S1(=O)CC(N2CCN(CCO)CC2)CN1Cc1cn(Cc2ccc(C(F)(F)F)cc2)nn1 (centres undefined) was read as MBD2 DNA inh 14, Casp6 inh inactive, TDP2 absorb inactive, LEDGF integ inh inactive, UHRF1 MBD2 ctr inactive, UHRF1 DNA bind inactive and MBD2 DBD conf inactive.
`COC(=O)C1CN(C2CCCC2)CCS(=O)(=O)N1Cc1cn(Cc2ccc(OC)cc2)nn1` (centres undefined) gave MBD2 DNA inh 16, TDP2 absorb inactive, LEDGF integ inh inactive, UHRF1 MBD2 ctr inactive, UHRF1 DNA bind inactive and MBD2 DBD conf inactive.
Screening O=C(Nc1ccc(S(=O)(=O)NCC2CCCO2)cc1)c1ccc(Cl)cc1[N+](=O)[O-] (centres undefined) returned MBD2 DNA inh inactive, Casp6 inh inactive, TDP2 absorb inactive, LEDGF integ inh inactive, NSD2 inh inactive and UHRF1 MBD2 ctr inactive.
COc1ccc(OCc2nn3c(-c4ccccn4)nnc3s2)cc1 was read as MBD2 DNA inh 22, TDP2 absorb inactive, LEDGF integ inh inactive, NSD2 inh inactive, UHRF1 MBD2 ctr inactive, UHRF1 DNA bind inactive and MBD2 DBD conf inactive.
`CNCC(O)C(O)C(O)C(O)CO` (centres undefined) gave MBD2 DNA inh inactive, Casp6 inh inactive, TDP2 absorb inactive, LEDGF integ inh inactive and UHRF1 MBD2 ctr inactive.
C[C@H]1CN([C@@H](C)CO)C(=O)c2cc(C#CCC3CCCC3)cnc2O[C@@H]1CN(C)C(=O)CN(C)C was read as Casp6 inh inactive.
Screening COc1ccc(OC)c(NC(=O)C2(C)CCN2C(=O)CCC2CCCC2)c1 (centres undefined) returned MBD2 DNA inh inactive, Casp6 inh inactive, TDP2 absorb inactive, LEDGF integ inh inactive, NSD2 inh inactive and UHRF1 MBD2 ctr inactive.
Screening CC(=O)N(C)C[C@H]1Oc2cc(C#CCC(C)C)ccc2S(=O)(=O)N([C@@H](C)CO)C[C@@H]1C returned Casp6 inh inactive.
`CC(OC(=O)c1ccccc1C(=O)N(C)c1ccccc1)C(=O)Nc1ccc(C(N)=O)cc1` (centres undefined) gave MBD2 DNA inh inactive, Casp6 inh inactive, TDP2 absorb inactive, LEDGF integ inh inactive, NSD2 inh inactive and UHRF1 MBD2 ctr inactive.
Screening CCN1[C@H](C(=O)N2CCc3ccccc3C2)[C@@H](CO)[C@@H]2Cn3c(cccc3=O)[C@@H]21 returned Casp6 inh inactive.
